In ChEMBL document CHEMBL1148007, “Synthesis of new S-derivatives of clubbed triazolyl thiazole as anti-Mycobacterium tuberculosis agents” (Bioorg Med Chem, 2007):

Columns and labels:
[1] = Cytotoxicity against Vero-C1008 cells at 6.25 to 50 ug/mL by neutral red uptake assay; format: cell-based; conditions: chlorocebus sabaeus
Summary of the method: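 Vero-C-1008 cells exposed to 6.25 to 50 μg/mL compound; viability read by neutral red uptake.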

Staphylococcus aureus = experiment: Antibacterial activity against Staphylococcus aureus at 50 to 100 uM after 24 hrs by well diffusion method; format: functional
Summary of the method: (§1)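 Nutrient agar plates with 10 mm wells cut by cork borer; 24-h subcultured bacteria swabbed on. Compounds dissolved in chloroform, 50 to 100 μM added to wells, gentamycin as standard. Incubated 24 h at 24–28 °C; inhibition zone diameter measured and converted to percent inhibition.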

[2] = tested on: Mycobacterium tuberculosis; experiment: Antitubercular activity against Mycobacterium tuberculosis H37Rv by MABA assay; format: functional
Summary of the method: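 Actives re-tested at lower concentrations against H37Rv (ATCC 27294) in BACTEC 12B medium by Microplate Alamar Blue Assay. MIC taken as lowest concentration giving […] fluorescence reduction versus controls; rifampin reference.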

Pseudomonas aeruginosa = experiment: Antibacterial activity against Pseudomonas aeruginosa at 50 to 100 uM after 24 hrs by well diffusion method; format: functional; summary of the method: as §1
Salmonella typhi = experiment: Antibacterial activity against Salmonella typhi at 50 to 100 uM after 24 hrs by well diffusion method; format: functional, Salmonella enterica subsp. enterica serovar Typhi; set-up: unit not given here; summary of the method: as §1
Escherichia coli = experiment: Antibacterial activity against Escherichia coli at 50 to 100 uM after 24 hrs by well diffusion method; format: functional; summary of the method: as §1

Structure (SMILES)	Activity [1]	inhibition zone (Staphylococcus aureus) [mm]	MIC [2] [µg/mL]	inhibition zone (Pseudomonas aeruginosa) [mm]	Inhibition (Salmonella typhi)	inhibition zone (Escherichia coli) [mm]
CC(=O)NNC(=O)CSc1nnc(Cc2csc(NC(C)=O)n2)n1NC(=O)c1ccc(Cl)cc1	Non-toxic	27	< 6.25	19	23	20
CC(=O)NNC(=O)CSc1nnc(Cc2csc(NC(=O)CCl)n2)n1NC(=O)c1ccc(Cl)cc1	Non-toxic	25	< 6.25	21	22	24
CC(=O)NNC(=O)CSc1nnc(Cc2csc(NC(=O)c3ccccc3)n2)n1NC(=O)c1cccc([N+](=O)[O-])c1	Non-toxic	20	< 6.25	18	12	14
O=C(CCl)Nc1nc(Cc2nnc(SCSc3nnc(Cc4csc(NC(=O)CCl)n4)n3NC(=O)c3ccc(Cl)cc3)n2NC(=O)c2ccc(Cl)cc2)cs1	Non-toxic	23	< 6.25	28	18	29
COC(=O)CSc1nnc(Cc2csc(NCCC(=O)O)n2)n1NC(=O)c1ccc(Cl)cc1	Non-toxic	26	< 6.25	24	18	22
O=C(O)CCNc1nc(Cc2nnc(SCSc3nnc(Cc4csc(NCCC(=O)O)n4)n3NC(=O)c3cccc([N+](=O)[O-])c3)n2NC(=O)c2cccc([N+](=O)[O-])c2)cs1	Non-toxic	25	< 6.25	26	18	21
NNC(=O)CSc1nnc(Cc2csc(NCCC(=O)O)n2)n1NC(=O)c1cccc([N+](=O)[O-])c1	Non-toxic	24	< 6.25	28	21	16
O=C(CCl)NNC(=O)CSc1nnc(Cc2csc(NC(=O)c3ccccc3)n2)n1NC(=O)c1cccc([N+](=O)[O-])c1	Non-toxic	14	< 6.25	11	12	18
CC(=O)Nc1nc(Cc2nnc(SCc3nnc(S)n3N)n2NC(=O)c2ccc(Cl)cc2)cs1	Non-toxic	28	< 6.25	21	18	23
CC(=O)NNC(=O)CSc1nnc(Cc2csc(NCCC(=O)O)n2)n1NC(=O)c1ccc(Cl)cc1	Non-toxic	20	< 6.25	21	18	26
COC(=O)CSc1nnc(Cc2csc(NC(C)=O)n2)n1NC(=O)c1cccc([N+](=O)[O-])c1	Non-toxic	24	< 6.25	22	18	20
O=C(O)CCNc1nc(Cc2nnc(SCC(=O)NNC(=O)c3ccccc3)n2NC(=O)c2ccc(Cl)cc2)cs1	Non-toxic	18	< 6.25	25	23	19
CC(=O)Nc1nc(Cc2nnc(SCSc3nnc(Cc4csc(NC(C)=O)n4)n3NC(=O)c3cccc([N+](=O)[O-])c3)n2NC(=O)c2cccc([N+](=O)[O-])c2)cs1	Non-toxic	27	< 6.25	32	26	26
CC(=O)NNC(=O)CSc1nnc(Cc2csc(NCCC(=O)O)n2)n1NC(=O)c1cccc([N+](=O)[O-])c1	Non-toxic	24	< 6.25	10	14	14
COC(=O)CSc1nnc(Cc2csc(NC(=O)c3ccccc3)n2)n1NC(=O)c1ccc(Cl)cc1	Non-toxic	22	< 6.25	22	16	20
O=C(CCl)Nc1nc(Cc2nnc(SCSc3nnc(Cc4csc(NC(=O)CCl)n4)n3NC(=O)c3cccc([N+](=O)[O-])c3)n2NC(=O)c2cccc([N+](=O)[O-])c2)cs1	Non-toxic	18	< 6.25	30	24	27
COC(=O)CSc1nnc(Cc2csc(NC(=O)c3ccccc3)n2)n1NC(=O)c1cccc([N+](=O)[O-])c1	Non-toxic	22	< 6.25	11	24	24
CC(=O)Nc1nc(Cc2nnc(SCC(=O)NNC(=O)c3ccccc3)n2NC(=O)c2ccc(Cl)cc2)cs1	Non-toxic	28	< 6.25	22	17	20
CC(=O)NNC(=O)CSc1nnc(Cc2csc(NC(C)=O)n2)n1NC(=O)c1cccc([N+](=O)[O-])c1	Non-toxic	33	< 6.25	34	29	30
CC(=O)Nc1nc(Cc2nnc(SCSc3nnc(Cc4csc(NC(C)=O)n4)n3NC(=O)c3ccc(Cl)cc3)n2NC(=O)c2ccc(Cl)cc2)cs1	Non-toxic	24	< 6.25	21	17	24
COC(=O)CSc1nnc(Cc2csc(NC(=O)CCl)n2)n1NC(=O)c1ccc(Cl)cc1	Non-toxic	18	< 6.25	16	12	10
O=C(O)CCNc1nc(Cc2nnc(SCSc3nnc(Cc4csc(NCCC(=O)O)n4)n3NC(=O)c3ccc(Cl)cc3)n2NC(=O)c2ccc(Cl)cc2)cs1	Non-toxic	21	< 6.25	29	20	22
Nn1c(S)nnc1CSc1nnc(Cc2csc(NCCC(=O)O)n2)n1NC(=O)c1ccc(Cl)cc1	Non-toxic	21	< 6.25	24	23	19
O=C(O)CCNc1nc(Cc2nnc(SCC(=O)NNC(=O)CCl)n2NC(=O)c2cccc([N+](=O)[O-])c2)cs1	Non-toxic	24	< 6.25	26	24	24
Nn1c(S)nnc1CSc1nnc(Cc2csc(NC(=O)CCl)n2)n1NC(=O)c1ccc(Cl)cc1	Non-toxic	27	< 6.25	20	20	22
O=C(CSc1nnc(Cc2csc(NC(=O)c3ccccc3)n2)n1NC(=O)c1ccc(Cl)cc1)NNC(=O)c1ccccc1	Non-toxic	19	< 6.25	24	18	18
